In brackets after ≈: the same amount, converted by molar mass.

Data set [1] in a line: Cytotoxicity against MDCK cells after 48 hrs by CPE assay. The data set is classed as cell-based, Canis lupus familiaris. Conditions: dog. The method in brief:
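MDCK cells kept in Minimum Essential Medium with Earle's salt plus 10% fetal bovine serum at 37 °C, 5% CO₂. […] Medium then replaced by assay medium with or without compound. After 48 h exposure, viability read by CPE assay. CC₅₀ calculated by Reed–Muench analysis.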

Data set [2] deals with Staphylococcus epidermidis. Description: Antibacterial activity against 10^4 CFU methicillin-sensitive Staphylococcus epidermidis 09-6 after 18 hrs by CLSI agar dilution method. In kind it is functional. Conditions: 09-6, 18 h.
The test system of data set [3] is Enterococcus faecium. As to the kind of experiment: Antibacterial activity against 10^4 CFU Enterococcus faecium 06-7 after 18 hrs by CLSI agar dilution method. The data set is classed as functional. Conditions: 06-7, 18 h. In general terms: Agar dilution tests growth on a series of plates holding different concentrations.
Data set [4] concerns Staphylococcus aureus. Description: Antibacterial activity against 10^4 CFU methicillin-resistant Staphylococcus aureus 08-1 after 18 hrs by CLSI agar dilution method. In kind it is functional. Conditions: 08-1, 18 h.
The subject of data set [5] is Staphylococcus aureus. As to the kind of experiment: Antibacterial activity against 10^4 CFU Staphylococcus aureus ATCC 25923 after 18 hrs by CLSI agar dilution method. The data set is classed as functional. The conditions noted are these: ATCC 25923, 18 h.
Data set [6] relates to Escherichia coli. As to the kind of experiment: Antibacterial activity against 10^4 CFU Escherichia coli ATCC 25922 after 18 hrs by CLSI agar dilution method. Conditions: ATCC 25922, 18 h. The data set is classed as functional.
For data set [7], the system named is Escherichia coli. As to the kind of experiment: Antibacterial activity against 10^4 CFU Escherichia coli 08-21 after 18 hrs by CLSI agar dilution method. In kind it is functional. The conditions noted are these: 08-21, 18 h.
Data set [8] relates to Pseudomonas aeruginosa. As to the kind of experiment: Antibacterial activity against 10^4 CFU Pseudomonas aeruginosa 09-32 after 18 hrs by CLSI agar dilution method. The data set is classed as functional. The conditions noted are these: 09-32, 18 h.
The subject of data set [9] is Staphylococcus aureus. Description: Antibacterial activity against 10^4 CFU methicillin-sensitive Staphylococcus aureus 08-1 after 18 hrs by CLSI agar dilution method. In kind it is functional. Conditions: 08-1, 18 h.
Data set [10] relates to Enterococcus faecalis. Description: Antibacterial activity against 10^4 CFU Enterococcus faecalis 08-10 after 18 hrs by CLSI agar dilution method. Conditions: 08-10, 18 h. In kind it is functional.
The subject of data set [11] is Klebsiella pneumoniae. Description: Antibacterial activity against 10^4 CFU Klebsiella pneumoniae 09-23 after 18 hrs by CLSI agar dilution method. In kind it is functional. Conditions: 09-23, 18 h.
Data set [12] concerns Pseudomonas aeruginosa. Description: Antibacterial activity against 10^4 CFU Pseudomonas aeruginosa ATCC 27853 after 18 hrs by CLSI agar dilution method. In kind it is functional. Conditions: ATCC 27853, 18 h.
For data set [13], the system named is Klebsiella pneumoniae. As to the kind of experiment: Antibacterial activity against 10^4 CFU Klebsiella pneumoniae 09-22 after 18 hrs by CLSI agar dilution method. In kind it is functional. The conditions noted are these: 09-22, 18 h.
The subject of data set [14] is Enterococcus faecalis. As to the kind of experiment: Antibacterial activity against 10^4 CFU Enterococcus faecalis 08-12 after 18 hrs by CLSI agar dilution method. In kind it is functional. The conditions noted are these: 08-12, 18 h.
Data set [15] has as its system Enterococcus faecium. As to the kind of experiment: Antibacterial activity against 10^4 CFU Enterococcus faecium 08-2 after 18 hrs by CLSI agar dilution method. In kind it is functional. The conditions noted are these: 08-2, 18 h.
In the next data set the test system is Streptococcus pneumoniae. As to the kind of experiment: Antibacterial activity against 10^4 CFU Streptococcus pneumoniae 08-4 after 18 hrs by CLSI agar dilution method. Conditions: 08-4, 18 h. The data set is classed as functional.
The subject of data set [16] is Staphylococcus epidermidis. As to the kind of experiment: Antibacterial activity against 10^4 CFU methicillin-resistant Staphylococcus epidermidis 09-2 after 18 hrs by CLSI agar dilution method. In kind it is functional. The conditions noted are these: 09-2, 18 h.

As usually defined, the CC50 is the concentration giving 50% cytotoxicity. Low readings indicate harm at low concentration, high ones better tolerance by the cells. One may read the MIC as the smallest concentration in the dilution series that meets the test's criterion for growth inhibition. Read a high MIC as weaker potency. In [1], `CCn1cc(C(=O)O)c(=O)c2cc(F)c(N3CCC(C)(N)/C(=N/OC)C3)c(F)c21` (stereo not given) returned a CC50 at 48 h of 433 µM. For the same compound, the MIC in [2] is 0.25 µg/mL (≈ 0.612 µM); against Enterococcus faecium [3] it was above 128 µg/mL; in the data set on Staphylococcus aureus [4], 0.25 µg/mL (≈ 0.612 µM); in the data set on Staphylococcus aureus [5], 0.5 µg/mL (≈ 1.22 µM); in the data set with Escherichia coli [6], 128 µg/mL (≈ 313 µM); against Escherichia coli [7], above 128 µg/mL. The MIC against Pseudomonas aeruginosa [8] is 4 µg/mL (≈ 9.79 µM); against Staphylococcus aureus [9], 0.25 µg/mL (≈ 0.612 µM); in the data set on Enterococcus faecalis [10], 32 µg/mL (≈ 78.4 µM); in the data set on Klebsiella pneumoniae [11] it was 64 µg/mL (≈ 157 µM); against Pseudomonas aeruginosa [12], 4 µg/mL (≈ 9.79 µM); against Klebsiella pneumoniae [13], 32 µg/mL (≈ 78.4 µM). Further, the MIC in the data set with Enterococcus faecalis [14] was 64 µg/mL (≈ 157 µM); against Enterococcus faecium [15], above 128 µg/mL; with Streptococcus pneumoniae, 0.25 µg/mL (≈ 0.612 µM); in data set [16], 0.25 µg/mL (≈ 0.612 µM).
On to `CCO/N=C1\CN(c2c(F)cc3c(=O)c(C(=O)O)cn(CC)c3c2F)CCC1(C)N` (stereo not given), for which the midpoint of cytotoxicity in data set [1], the CC50 at 48 h, lay at 592 µM. Besides, the MIC in [2] is 0.25 µg/mL (≈ 0.592 µM); against Enterococcus faecium [3] it was above 128 µg/mL; in the data set with Staphylococcus aureus [4] it was 0.25 µg/mL (≈ 0.592 µM); in the data set on Staphylococcus aureus [5] it was 0.25 µg/mL (≈ 0.592 µM); against Escherichia coli [6] it was above 128 µg/mL; against Escherichia coli [7] it was above 128 µg/mL. Also, the MIC in the data set with Pseudomonas aeruginosa [8] was 64 µg/mL (≈ 152 µM); in the data set with Staphylococcus aureus [9] it was 0.25 µg/mL (≈ 0.592 µM); in the data set with Enterococcus faecalis [10] it was 4 µg/mL (≈ 9.47 µM); against Klebsiella pneumoniae [11], above 128 µg/mL; with Pseudomonas aeruginosa [12], 4 µg/mL (≈ 9.47 µM); with Klebsiella pneumoniae [13], above 128 µg/mL. Moreover, the MIC is above 128 µg/mL in the data set with Enterococcus faecalis [14], above 128 µg/mL with Enterococcus faecium [15], 0.25 µg/mL (≈ 0.592 µM) in the data set on Streptococcus pneumoniae and 0.25 µg/mL (≈ 0.592 µM) in data set [16].
Consider `CO/N=C1\CN(c2c(F)cc3c(=O)c(C(=O)O)cn(CCF)c3c2F)CCC1(C)N` (stereo not given), for which, in data set [1], the CC50 at 48 h amounted to 36.6 µM. The MIC came to 0.25 µg/mL (≈ 0.586 µM) in [2]; 128 µg/mL (≈ 300 µM) against Enterococcus faecium [3]; 0.25 µg/mL (≈ 0.586 µM) with Staphylococcus aureus [4]; 0.125 µg/mL (≈ 0.293 µM) in the data set with Staphylococcus aureus [5]; 32 µg/mL (≈ 75 µM) with Escherichia coli [6]; 32 µg/mL (≈ 75 µM) with Escherichia coli [7]. In addition, the MIC with Pseudomonas aeruginosa [8] came to 0.5 µg/mL (≈ 1.17 µM); against Staphylococcus aureus [9], 0.25 µg/mL (≈ 0.586 µM); in the data set with Enterococcus faecalis [10] it was 128 µg/mL (≈ 300 µM); in the data set with Klebsiella pneumoniae [11], 32 µg/mL (≈ 75 µM); against Pseudomonas aeruginosa [12], 2 µg/mL (≈ 4.69 µM); against Klebsiella pneumoniae [13] it was 16 µg/mL (≈ 37.5 µM). In addition, the MIC came out at 32 µg/mL (≈ 75 µM) in the data set with Enterococcus faecalis [14], 32 µg/mL (≈ 75 µM) in the data set with Enterococcus faecium [15], 2 µg/mL (≈ 4.69 µM) in the data set with Streptococcus pneumoniae and 0.25 µg/mL (≈ 0.586 µM) in data set [16].
As to `CCO/N=C1\CN(c2c(F)cc3c(=O)c(C(=O)O)cn(C4CC4)c3c2F)CCC1(C)N` (stereo not given), the CC50 at 48 h in [1] worked out at 288 µM. In addition, the MIC in data set [2] was 0.5 µg/mL (≈ 1.15 µM); in the data set with Enterococcus faecium [3], above 128 µg/mL; in the data set with Staphylococcus aureus [4] it was 0.5 µg/mL (≈ 1.15 µM); against Staphylococcus aureus [5], 0.5 µg/mL (≈ 1.15 µM); against Escherichia coli [6], 128 µg/mL (≈ 295 µM); in the data set on Escherichia coli [7], above 128 µg/mL. Besides, the MIC with Pseudomonas aeruginosa [8] was 4 µg/mL (≈ 9.21 µM); with Staphylococcus aureus [9], 0.5 µg/mL (≈ 1.15 µM); in the data set with Enterococcus faecalis [10], 4 µg/mL (≈ 9.21 µM); in the data set with Klebsiella pneumoniae [11], above 128 µg/mL; against Pseudomonas aeruginosa [12] it was 8 µg/mL (≈ 18.4 µM); with Klebsiella pneumoniae [13] it was 4 µg/mL (≈ 9.21 µM). Further, the MIC is above 128 µg/mL in the data set with Enterococcus faecalis [14], above 128 µg/mL in the data set on Enterococcus faecium [15], 4 µg/mL (≈ 9.21 µM) in the data set on Streptococcus pneumoniae and 0.5 µg/mL (≈ 1.15 µM) in [16].
As to `CO/N=C1\CN(c2c(F)cc3c(=O)c(C(=O)O)cn(C4CC4)c3c2OC(F)F)CCC1(C)N` (stereo not given), in data set [1], the midpoint of cytotoxicity, the CC50 at 48 h, lay at 1070 µM. For the same compound, the MIC in [2] is 0.25 µg/mL (≈ 0.534 µM); in the data set with Enterococcus faecium [3], above 128 µg/mL; in the data set on Staphylococcus aureus [4], 0.25 µg/mL (≈ 0.534 µM); with Staphylococcus aureus [5] it was 0.25 µg/mL (≈ 0.534 µM); with Escherichia coli [6], 128 µg/mL (≈ 273 µM); against Escherichia coli [7], above 128 µg/mL. In addition, the MIC in the data set with Pseudomonas aeruginosa [8] was 2 µg/mL (≈ 4.27 µM); in the data set with Staphylococcus aureus [9] it was 0.25 µg/mL (≈ 0.534 µM); with Enterococcus faecalis [10] it was 8 µg/mL (≈ 17.1 µM); in the data set with Klebsiella pneumoniae [11] it was above 128 µg/mL; with Pseudomonas aeruginosa [12], 4 µg/mL (≈ 8.54 µM); in the data set with Klebsiella pneumoniae [13], 2 µg/mL (≈ 4.27 µM). The MIC with Enterococcus faecalis [14] is above 128 µg/mL; in the data set with Enterococcus faecium [15] it was above 128 µg/mL; in the data set with Streptococcus pneumoniae, 0.25 µg/mL (≈ 0.534 µM); in [16], 0.25 µg/mL (≈ 0.534 µM).

The record behind these values is ChEMBL document CHEMBL1781961, “Synthesis and in vitro antibacterial activity of 7-(3-alkoxyimino-4-amino-4-methylpiperidin-1-yl) fluoroquinolone derivatives” (Eur J Med Chem, 2011).
